CRFR2-BP antag – antagonists of CRF-BP/CRF-R2 complex, primary screen, cell-based, HEK293, calcium dye fluorescence, uHTS; CRF-induced calcium fluorescence; inhibition, % at 11.8 µM; 350,000 tested, 0.59% active;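 active = inhibition of the ligand-induced calcium signal above about 50% at the single tested concentration, limit read from the data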
Rpn11 inh – Rpn11 (PSMD14) deubiquitinase inhibitors, primary screen, biochemical, fluorescence polarization, uHTS; 26S proteasome non-ATPase regulatory subunit 14 (Homo sapiens), O00487; human 26S proteasome, Ub4-pepOG fluorescence polarization; 20S core pre-blocked with epoxomicin; calls only at 20 µM; 360,000 tested, 0.59% active; AID 588493, 2011;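 active = inhibition at 20 µM, scaled to each plate's controls, above about 33%, limit read from the data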
CSN deneddyl inh – inhibitors of CSN-mediated cullin deneddylation, primary screen, biochemical, fluorescence polarization, uHTS; COP9 signalosome complex subunit 5 (Homo sapiens), Q92905; Purified CSN, SCF-Nedd8-OG deneddylation; inhibition, % at 12.5 µM; 360,000 tested, 0.38% active;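 active = pattern-corrected inhibition above about 35%, with an unprinted fluorescence ratio check between 0.5 and 1.5, limit read from the data, passing the limit was not always enough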;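 also: 0% = enzyme with substrate and 100% = substrate without enzyme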
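Material: human Csn5 produced in HEK293T cells; Input: enzyme 0.24 nM; Reagent: SCFSkp2-Nedd8OG substrate at 10 nM final; Dosing: 12.5 µM compound; Incubation: 90 min reaction at room temperature; Detection: fluorescence polarization of the substrate; Evaluation: % inhibition of substrate cleavage by Csn5; Control set: substrate-only high control, full reaction low control.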
TPT1 inhibitor – Candida albicans TPT1 enzyme inhibitors, primary screen, biochemical, fluorescence polarization; tRNA 2'-phosphotransferase TPT1 (Candida albicans SC5314); recombinant caTPT1, FP RNA substrate dephosphorylation; inhibition, % at 5 µM; 300,000 tested, 0.81% active; AID 1962, 2009;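 active = inhibition above the mean of all tested compounds plus 3 SD, set per screening campaign, cut at about 24% in these data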;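 also: plate controls were DMSO alone for no effect and ferristatin control at 100 nM for full effect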
CRFR2-BP ag – agonists of CRF-BP/CRF-R2 complex, primary screen, cell-based, HEK293, calcium dye fluorescence, uHTS; CRF-binding protein / CRF receptor 2 complex (human); calcium dye fluorescence (FLIPR); percent of saturating CRF peptide response; AID 588473, 2011; activation, % at 13.2 µM; 350,000 tested, 0.46% active;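 active = activation of at least 50%, plus an integration ratio under a set limit after plate pattern correction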;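 also: plate controls were neutral control wells without compound for no effect and CRF at EC100 for full effect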
HNF4A DNA FP – change in binding of human HNF4A to DNA, primary screen, biochemical, fluorescence polarization, FITC-DNA. 360,000 tested, 0.3% active. AID 1224865, 2016. activity change, % at 10 µM. 1 h; in the data active = activity change above about 30%, passing the limit was not always enough
Target sequence (P41235 whole entry, looked up): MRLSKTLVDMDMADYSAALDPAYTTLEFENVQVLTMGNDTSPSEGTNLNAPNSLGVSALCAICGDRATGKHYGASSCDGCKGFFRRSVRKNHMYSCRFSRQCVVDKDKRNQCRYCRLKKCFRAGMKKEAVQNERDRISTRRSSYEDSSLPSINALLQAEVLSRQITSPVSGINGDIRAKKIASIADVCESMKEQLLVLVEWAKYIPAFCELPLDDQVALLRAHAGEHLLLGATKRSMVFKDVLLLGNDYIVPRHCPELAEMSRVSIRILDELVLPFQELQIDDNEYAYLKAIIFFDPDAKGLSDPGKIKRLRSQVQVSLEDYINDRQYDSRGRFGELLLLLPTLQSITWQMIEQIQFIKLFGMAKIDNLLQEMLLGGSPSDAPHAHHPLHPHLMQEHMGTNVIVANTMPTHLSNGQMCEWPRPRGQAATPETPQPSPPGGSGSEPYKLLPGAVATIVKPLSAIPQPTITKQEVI
TPT1 inh confirm – Candida albicans TPT1 inhibitors, confirmation, biochemical, fluorescence polarization, triplicate; recombinant caTPT1, RNase T1 coupled; inhibition, % at 5 µM; shares compounds with TPT1 inhibitor; 2,400 tested, 74% active;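 active = inhibition above the primary screen limit, the mean inhibition of all tested compounds plus 3 SD, cut at about 25% in these data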
RNase T1 inh – RNase T1 inhibitors, counter-screen for TPT1 inhibitor project, biochemical, fluorescence polarization; AID 2153, 2009; inhibition, % at 5 µM; shares compounds with TPT1 inhibitor; 2,400 tested, 83% active; RNase T1 cleavage, 1536-well;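 active = inhibition above the solvent-only control well mean plus 3 SD, limit set per screening run, cut at about 23% in these data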;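 also: plate controls were DMSO wells with enzyme for no effect and wells without RNase T1 for full effect; inhibitors block cleavage so intact labeled substrate keeps polarization high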
Target sequence (P00651 whole entry, looked up): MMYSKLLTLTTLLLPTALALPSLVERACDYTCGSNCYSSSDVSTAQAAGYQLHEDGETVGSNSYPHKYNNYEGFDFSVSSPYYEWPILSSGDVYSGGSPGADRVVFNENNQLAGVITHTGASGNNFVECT
Numbers without * were called inactive; i = inactive; x = no result shown; + = active, no number. Hits are enriched below; roughly 2.3% of the tested compounds scored in any of these assays.

SMILES | CRFR2-BP antag | Rpn11 inh | CSN deneddyl inh | TPT1 inhibitor | CRFR2-BP ag | HNF4A DNA FP | TPT1 inh confirm | RNase T1 inh
C#CCN(C)Cc1ccccc1 | -24 | i | -4 | -1 | -1 | 4 | x | x
CCOc1ccc(C2CC(c3c(O)c4ccccc4oc3=O)=NN2c2ccccc2)cc1OC (stereo unspecified) | -27 | x | 64 | 69* | 38 | 64 | 80* | 82*
CN(C)c1ccc(/C=C(/C#N)C(=O)NCc2ccccc2)o1 | -99 | x | 71 | 177* | 108* | 178 | 192* | 176*
COC(=O)c1ccccc1NC(=O)CSCC(=O)Nc1ccccc1OC | 7 | i | 0 | -1 | 0 | 0 | x | x
O=S(=O)(NCCc1ccc2c(c1)OCCO2)c1cccs1 | 1 | i | 11 | 26* | 4 | 24 | 20 | 27*
O=C(CN1C(=O)S/C(=C\c2cc(Cl)c(O)c(Cl)c2)C1=O)Nc1ccccc1 | -20 | x | 29 | 96* | 12 | 38* | 100* | 108*
O=C(NC1CCSC1=O)c1cccc(Cl)c1 (stereo unspecified) | 34 | i | -3 | 31* | -5 | 3 | 6 | 8
N#C/C(=C\c1ccc(N2CCCCC2)o1)C(=O)Nc1cccc(Br)c1 | -265 | x | 109 | 168* | 312* | 133 | 191* | 172*
Cc1ccc(C(=O)O)cc1-c1ccc(/C=C2\SC(=O)N(CC(=O)Nc3ccccc3)C2=O)o1 | -9 | i | 19 | 12 | 8 | 6 | x | x
CC(C)(C)c1ccc(OCC(=O)NCc2ccco2)cc1 | -7 | i | -3 | 2 | -3 | 2 | x | x
N#Cc1cnc(SCCc2ccccc2)nc1N | 9 | i | 7 | 39* | 10 | 17 | 32* | 42*
COc1ccc(C2C(C(C)=O)=C(C)N=c3s/c(=C\c4cc(C)n(C)c4C)c(=O)n32)c(OC)c1 (stereo unspecified) | -28 | x | 101 | 132* | 17 | 143 | 134* | 127*
COC(=O)c1ccnc(/C=N/O)c1 | 7 | i | 4 | 50* | -4 | 0 | 7 | 7
Cc1[nH]c2ccccc2c1C(=O)/C=C/c1ccccc1 | -8 | i | 3 | -4 | -3 | -3 | x | x
CCCCN(CCCC)CCNC(=O)c1ccc2nc(-c3ccccc3NC(C)=O)c(=O)[nH]c2c1 | -1 | i | -6 | 0 | 0 | -3 | x | x
Cc1ccc(C)c(C(=O)Nc2nc3ccccc3[nH]2)c1 | -6 | i | 0 | 25* | 1 | 0 | 9 | 15
Oc1c(Cl)cc(Cl)cc1/C=C/c1ccc2cccc(O)c2n1 | -102 | x | 32 | 56* | 87* | 10 | 51* | 59*
O=C1CC(=O)N(CCc2ccc(F)cc2)C(=O)N1 | 0 | i | 13 | 39* | 2 | 11 | 31* | 40*
CCC1(C)NC(=O)N(CC(=O)Nc2sc3c(c2C(=O)OC)CCCCC3)C1=O (stereo unspecified) | -54 | i | 2 | 1 | 2 | 2 | x | x
CC(=O)c1ccc(NC(=S)NCCCn2ccnc2)cc1 | 1 | i | 5 | 0 | 0 | -3 | x | x
COCCCNC(=O)N1c2ccccc2Sc2ccccc21 | -1 | i | 1 | 25* | 16 | -1 | 10 | 16
Cc1cc(-c2n[nH]c(=S)n2-c2ccccc2C)cs1 | 4 | i | -9 | -1 | -1 | -3 | x | x
C=CCN1C(=O)S/C(=C\c2ccc(N3CCOCC3)cc2C)C1=O | -12 | i | 10 | 66* | 5 | 22 | 54* | 66*
COC(=O)c1cn(NC(=O)c2ccncc2)c(=O)c2ccccc12 | 6 | i | -3 | -2 | 2 | 1 | x | x
O=[N+]([O-])c1ccc(C[n+]2cccc3ccccc32)cc1 | -3 | x | 17 | 56* | 3 | 4 | 27* | 36*
SMILES | CRFR2-BP antag | Rpn11 inh | CSN deneddyl inh | TPT1 inhibitor | CRFR2-BP ag | HNF4A DNA FP | TPT1 inh confirm | RNase T1 inh
O=C(c1ccco1)N(Cc1ccc([N+](=O)[O-])cc1)c1ccc(Br)cc1 | 34 | i | 4 | -2 | -2 | 1 | x | x
CC(=O)c1c(C)[nH]c(C(=O)COC(=O)CCSc2ccccc2)c1C | 5 | i | 8 | 1 | 2 | 3 | x | x
CCOc1cc(/C=C2/SC(=S)N(CC3CCCO3)C2=O)ccc1O (stereo unspecified) | -49 | x | 11 | 30* | 30 | 42* | 35* | 47*
N#CCCCn1c(=O)oc2ccccc21 | -20 | i | 1 | 0 | 0 | -2 | x | x
Cc1cc(C(=O)NN)c(C)o1 | -4 | i | 5 | 1 | -1 | 4 | x | x
Cc1cc(N2CCN(C)CC2)nc2ccc(NC(=S)NCCCN3CCN(C)CC3)cc12 | -9 | i | -2 | 4 | 1 | 4 | x | x
CC(C)CNC(=O)c1ccccc1NC(=O)CN(c1ccc2c(c1)OCCO2)S(C)(=O)=O | 5 | i | 1 | -5 | 1 | -4 | x | x
CCc1ccc(/C=C/C(=O)c2cc(Br)ccc(=O)c2O)cc1 | -6 | i | 25 | 25* | -3 | -1 | 25* | 33*
CC(C)(CO)NS(=O)(=O)c1ccc2c(c1)Cc1cc(S(=O)(=O)NC(C)(C)CO)ccc1-2 | 1 | i | -3 | 0 | 0 | 2 | x | x
CCC(C)NC(=O)c1cc2c(=O)[nH]c3ccc(C)cc3c2s1 (stereo unspecified) | -52 | i | 16 | 29* | 1 | 1 | 7 | 14
COc1cc(OC)c(C(=O)OCC(=O)NCCc2ccccc2)cc1OC | 27 | i | -11 | 72* | -1 | 4 | 1 | 6
CCC/C(=N/Nc1ccc(Cl)cc1)c1cnnc(-c2ccccc2)n1 | -21 | x | x | -2 | -1 | x | x | x
O=C(CCN1C(=O)/C(=C/c2cccs2)SC1=S)Nc1ccccc1O | -9 | i | 13 | 24* | 0 | 18 | 25* | 36*
